Test results from ChEMBL document CHEMBL1157746, “Function-oriented synthesis of simplified caprazamycins: discovery of oxazolidine-containing uridine derivatives as antibacterial agents against drug-resistant bacteria” (J Med Chem, 2010).

How the values were obtained:
[1] = target: T1, Phospho-N-acetylmuramoyl-pentapeptide-transferase (Bacillus subtilis (strain 168), UniProt Q03521); assay: Inhibition of Bacillus subtilis MraY after 30 mins using UDP-MurNAc-pentapeptide as substrate
T1 sequence (Q03521 whole entry): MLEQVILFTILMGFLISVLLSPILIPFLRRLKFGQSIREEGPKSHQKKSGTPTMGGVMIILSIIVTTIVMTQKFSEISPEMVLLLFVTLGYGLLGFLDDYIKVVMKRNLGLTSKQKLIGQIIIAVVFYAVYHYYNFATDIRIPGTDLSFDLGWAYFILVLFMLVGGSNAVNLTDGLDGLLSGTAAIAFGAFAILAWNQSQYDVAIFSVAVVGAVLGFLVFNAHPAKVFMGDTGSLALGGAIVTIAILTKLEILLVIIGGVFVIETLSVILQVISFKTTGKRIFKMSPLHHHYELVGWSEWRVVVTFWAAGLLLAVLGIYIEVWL

Staphylococcus aureus [2] = assay: Antibacterial activity against methicillin-sensitive Staphylococcus aureus ATCC 29213 after 20 hrs by two fold microdilution broth method; assay type: functional; settings: ATCC 29213, 20 h
How it was run: (§1)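 NCCLS-recommended broth microdilution in cation-adjusted Mueller-Hinton broth; serial 2-fold compound dilutions; each well inoculated with 5×10⁴ CFU in 0.1 mL; incubated 35 °C for 20 h, then MIC (μg/mL) scored.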

Staphylococcus aureus [3] = assay: Antibacterial activity against methicillin-resistant Staphylococcus aureus SR-3637 clinical isolate after 20 hrs by two fold microdilution broth method; assay type: functional; settings: SR3637, 20 h
How it was run: (§2)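 NCCLS broth microdilution in cation-adjusted Mueller-Hinton broth. Serial 2-fold compound dilutions, inoculum 5×10⁴ CFU per well in 0.1 mL. Plates incubated at 35 °C for 20 h, then MIC (μg/mL) scored. Strains are clinical isolates from Japanese hospitals: MRSA SR3637, VanA E. faecalis SR7914, VanA E. faecium SR7917.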

Enterococcus faecalis [4] = assay: Antibacterial activity against Enterococcus faecalis ATCC 29212 after 20 hrs by two fold microdilution broth method; assay type: functional; settings: ATCC 29212, 20 h; how it was run: as §1
Enterococcus faecalis [5] = assay: Antibacterial activity against vancomycin-resistant Enterococcus faecalis SR-7914 clinical isolate after 20 hrs by two fold microdilution broth method; assay type: functional; settings: SR7914, 20 h; how it was run: as §2
Enterococcus faecium [6] = assay: Antibacterial activity against Enterococcus faecium ATCC 19434 after 20 hrs by two fold microdilution broth method; assay type: functional; settings: ATCC 19434, 20 h; how it was run: as §1
Enterococcus faecium [7] = assay: Antibacterial activity against vancomycin-resistant Enterococcus faecium SR-7917 clinical isolate after 20 hrs by two fold microdilution broth method; assay type: functional; settings: SR7917, 20 h; how it was run: as §2

Compound | IC50 [1] [µM] | MIC (Staphylococcus aureus [2]) [µg/mL] | MIC (Staphylococcus aureus [3]) [µg/mL] | MIC (Enterococcus faecalis [4]) [µg/mL] | MIC (Enterococcus faecalis [5]) [µg/mL] | MIC (Enterococcus faecium [6]) [µg/mL] | MIC (Enterococcus faecium [7]) [µg/mL]
CCCCCCCCc1ccc(NC(=O)[C@@H](N)[C@H](O[C@@H]2O[C@H](CN)[C@@H](O)[C@H]2O)[C@H]2O[C@@H](n3ccc(=O)[nH]c3=O)[C@H](O)[C@@H]2O)cc1.O=C(O)C(F)(F)F | 46 | 64 | 64 | 16 | 64 | 32 | 32
CCCCCCCCCCCCNC(=O)[C@@H](N)[C@H](O[C@@H]1O[C@H](CN)[C@@H](O)[C@H]1O)[C@H]1O[C@@H](n2ccc(=O)[nH]c2=O)[C@H](O)[C@@H]1O.O=C(O)C(F)(F)F | 18 | 64 | 64 | 16 | 32 | 16 | 16
CCCCCCCCCCCC(=O)N[C@H](C(=O)O)[C@H](O[C@@H]1O[C@H](CN)[C@@H](O)[C@H]1O)[C@H]1O[C@@H](n2ccc(=O)[nH]c2=O)[C@H](O)[C@@H]1O.O=C(O)C(F)(F)F | 63 | > 64 | > 64 | > 64 | > 64 | > 64 | > 64
CCCCCCCCc1ccc(C(=O)N[C@H](C(=O)O)[C@H](O[C@@H]2O[C@H](CN)[C@@H](O)[C@H]2O)[C@H]2O[C@@H](n3ccc(=O)[nH]c3=O)[C@H](O)[C@@H]2O)cc1.O=C(O)C(F)(F)F | 256 | > 64 | > 64 | 64 | > 64 | > 64 | > 64
CCCCCCCCCCCCNC(=O)N[C@H](C(=O)O)[C@H](O[C@@H]1O[C@H](CN)[C@@H](O)[C@H]1O)[C@H]1O[C@@H](n2ccc(=O)[nH]c2=O)[C@H](O)[C@@H]1O.O=C(O)C(F)(F)F | 36 | > 64 | > 64 | 64 | 64 | > 64 | > 64
CCCCCCCCc1ccc(NC(=O)N[C@H](C(=O)O)[C@H](O[C@@H]2O[C@H](CN)[C@@H](O)[C@H]2O)[C@@H]2O[C@@H](n3ccc(=O)[nH]c3=O)[C@H](O)[C@@H]2O)cc1.O=C(O)C(F)(F)F | 75 | > 64 | > 64 | 64 | 64 | > 64 | > 64
CCCCCCCCCCCCCCCC(=O)N1[C@H](C(=O)O)[C@@H]([C@H]2O[C@@H](n3ccc(=O)[nH]c3=O)[C@H](O)[C@@H]2O)O[C@@H]1CN | 740 | > 64 | > 64 | > 64 | > 64 | > 64 | > 64
CCCCCCCCCCCCCCCC(=O)N1[C@H](C(=O)O)[C@@H]([C@H]2O[C@@H](n3ccc(=O)[nH]c3=O)[C@H](O)[C@@H]2O)O[C@@H]1CCN | 451 | > 64 | > 64 | > 64 | > 64 | > 64 | > 64
CCCCCCCCCCCCCCCC(=O)N1[C@H](C(=O)O)[C@@H]([C@H]2O[C@@H](n3ccc(=O)[nH]c3=O)[C@H](O)[C@@H]2O)O[C@@H]1CCCN | 360 | > 64 | > 64 | > 64 | > 64 | > 64 | > 64
CCCCCCCCCCCCCCCC(=O)N1[C@H](C(=O)OC)[C@@H]([C@H]2O[C@@H](n3ccc(=O)[nH]c3=O)[C@H](O)[C@@H]2O)O[C@@H]1CN.Cl | 980 | > 64 | 13 | 32 | 64 | 32 | 16
